Source: ChEMBL document CHEMBL3102760, “Novel PARP-1 inhibitors based on a 2-propanoyl-3H-quinazolin-4-one scaffold” (Bioorg Med Chem Lett, 2014)

Tests used:
[1] = target: T1, Poly [ADP-ribose] polymerase 1 (Homo sapiens, UniProt P09874); assay: Inhibition of GST-tagged recombinant human PARP-1 expressed in Escherichia coli after 30 mins by fluorescence-based assay
[2] = target: T1, Poly [ADP-ribose] polymerase 1; assay: Inhibition of PARP-1-mediated PARylation in H2O2-induced human HeLa cells preincubated for 3 hrs followed by H2O2 addition measured after 5 mins by Draq5 staining-based fluorescence assay; format: cell-based
How it was run: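 HeLa cell PARylation assay; EC50 values are the mean of two experiments.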

[3] = Growth inhibition of human MDA-MB-436 cells after 7 days by SRB assay; details: MDA-MB-436, 7 days
[4] = test system: MX1; assay: Antitumor activity against human MX1 cells xenografted in SCID beige mouse assessed as tumor volume inhibition at 200 mg/kg, ip administered qd for 5 days per week up to 3 weeks relative to control; format: functional; parameters: scale not given: the % may be the effect or the level left; details: route intraperitoneal
How it was run: (§1)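 MX1 breast carcinoma cells were xenografted into athymic SCID beige mice, with dosing starting 7 days after tumor injection. Compound was given intraperitoneally at 200 mg/10 mL/kg, schedule qdx5/wx3w, versus a vehicle group; 8 mice per group. Tumor volume and body weight loss were read at day +38. Tumor volume was compared with the vehicle group by Mann-Whitney test.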

[5] = Half life in human hepatocytes; format: ADME, cell-based, Hepatocyte
[6] = Metabolic stability in human plasma assessed as compound recovery after 2 hrs; format: ADME, cell-free; details: read-out: Drug recovery
[7] = Ratio of drug level in blood to plasma (unknown origin) after 60 mins; format: ADME; details: blood and plasma
[8] = Activity at P-gp (unknown origin); format: ADME; details: human
[9] = Efflux ratio of permeability in human Caco2 cells; format: ADME, cell-based; details: Caco-2
How it was run: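 Bidirectional Caco-2 cell monolayer permeability assay; the efflux ratio was derived from the two transport directions.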

[10] = test system: Mus musculus; assay: Toxicity in SCID beige mouse xenografted with human MX1 cells assessed as body weight loss at 200 mg/kg, ip administered qd for 5 days per week up to 3 weeks relative to control; format: organism-based; parameters: dose 200 mg/kg, route intraperitoneal; details: in vivo; how it was run: as §1
[11] = test system: Mus musculus; assay: Toxicity in SCID beige mouse xenografted with human MX1 cells assessed as lethality at 200 mg/kg, ip administered qd for 5 days per week up to 3 weeks; format: organism-based; parameters: dose 200 mg/kg, route intraperitoneal; details: in vivo
How it was run: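 Athymic SCID beige mice carrying MX1 breast carcinoma xenografts (BRCA1 deletion, BRCA2 mutation), 8 per group. Treatment began 7 days after tumour cell injection: ip at 200 mg/kg in 10 mL/kg, once daily 5 days/week for 3 weeks, with a vehicle-treated control group. Lethality was scored as deaths per group. Body-weight loss % was recorded alongside, and tumour volume was measured at day +38.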

T1 sequence (P09874 whole entry): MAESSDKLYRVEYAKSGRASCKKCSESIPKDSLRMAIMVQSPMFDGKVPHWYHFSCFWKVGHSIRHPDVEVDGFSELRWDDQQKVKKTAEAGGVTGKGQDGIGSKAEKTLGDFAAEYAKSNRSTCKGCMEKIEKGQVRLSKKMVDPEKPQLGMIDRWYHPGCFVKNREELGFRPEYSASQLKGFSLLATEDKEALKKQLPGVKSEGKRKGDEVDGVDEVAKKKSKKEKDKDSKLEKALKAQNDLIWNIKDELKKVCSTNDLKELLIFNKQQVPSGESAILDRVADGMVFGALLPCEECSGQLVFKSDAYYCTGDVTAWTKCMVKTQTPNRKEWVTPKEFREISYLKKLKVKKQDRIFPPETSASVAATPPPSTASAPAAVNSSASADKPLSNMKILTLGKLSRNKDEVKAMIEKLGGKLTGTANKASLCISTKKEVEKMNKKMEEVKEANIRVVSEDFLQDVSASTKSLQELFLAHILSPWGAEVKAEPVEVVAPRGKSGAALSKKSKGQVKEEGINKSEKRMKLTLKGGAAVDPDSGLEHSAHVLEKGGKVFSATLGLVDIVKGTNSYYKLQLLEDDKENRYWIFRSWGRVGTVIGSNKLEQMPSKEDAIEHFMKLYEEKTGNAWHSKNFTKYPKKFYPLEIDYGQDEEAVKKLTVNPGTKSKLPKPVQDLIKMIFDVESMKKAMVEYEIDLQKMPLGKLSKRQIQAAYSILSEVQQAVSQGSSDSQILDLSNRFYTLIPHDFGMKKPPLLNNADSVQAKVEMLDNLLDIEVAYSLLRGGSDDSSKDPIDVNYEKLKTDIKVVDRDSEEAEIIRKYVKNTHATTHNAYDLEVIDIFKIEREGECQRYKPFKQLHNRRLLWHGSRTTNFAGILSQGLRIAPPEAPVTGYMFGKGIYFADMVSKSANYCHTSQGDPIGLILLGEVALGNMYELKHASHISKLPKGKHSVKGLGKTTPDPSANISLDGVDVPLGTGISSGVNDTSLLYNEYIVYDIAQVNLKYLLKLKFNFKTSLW

SMILES	IC50 [1]	further results
NC(=O)C1CCN(C(=O)CCc2nc(O)c3ccccc3n2)CC1	0.27 µM	–
NC(=O)c1ccccc1OCC(=O)N1CCc2ccccc2C1	0.0429 µM	–
Cc1ccc2c(c1)CCCN2C(=O)CCc1nc2ccccc2c(=O)[nH]1	1.03 µM	–
Cc1oc(C(N)=O)cc1COc1ccccc1C(N)=O	1.66 µM	–
CN(C)CC(C)(C)CN/C=C1/C(=O)NC(=O)c2ccccc21	0.0874 µM	–
O=C(CCc1nc2ccccc2c(=O)[nH]1)N1CCN(C(=O)c2ccco2)CC1	0.0285 µM	–
O=C(CCc1nc2ccccc2c(=O)[nH]1)N1CCN(C(=O)C2CC2)CC1	0.0671 µM	EC50 [2]: 0.707 µM; IC50 [3]: 51.1 µM
O=C(CCc1nc2ccccc2c(=O)[nH]1)N1CCN(C(=O)C2CCCC2)CC1	0.11 µM	–
O=C(CCc1nc2ccccc2c(=O)[nH]1)N1CCN(C(=O)C2CCCO2)CC1 (stereo not drawn)	0.13 µM	–
O=C(CCc1nc2ccccc2c(=O)[nH]1)N1CCN(C(=O)c2cccs2)CC1	0.0098 µM	Activity [4]: 47%; half-life [5]: 9.73 h; remaining at 2 h [6]: 50%; blood plasma ratio at 1 h [7]: 0.4; Activity [8]: Not Active; efflux ratio [9]: 5.8; EC50 [2]: 0.256 µM; Activity [10]: 10%; Activity [11]: Non-toxic; IC50 [3]: 17.3 µM
O=C(CCc1nc2ccccc2c(=O)[nH]1)N1CCN(C(=O)c2ccc[nH]2)CC1	0.0295 µM	EC50 [2]: 0.865 µM; IC50 [3]: 18.1 µM
Cc1c(C(=O)N2CCN(C(=O)CCc3nc4ccccc4c(=O)[nH]3)CC2)oc2ccccc12	0.13 µM	–
O=C(CCc1nc2ccccc2c(=O)[nH]1)N1CCN(C(=O)c2ccc(F)cc2)CC1	0.0561 µM	half-life [5]: 10.3 h; remaining at 2 h [6]: 57%; blood plasma ratio at 1 h [7]: 0.4; Activity [8]: Not Active; efflux ratio [9]: 6; EC50 [2]: 0.467 µM; IC50 [3]: 19.5 µM
C=CCOC(=O)N1CCCC(C(=O)N2CCN(C(=O)CCc3nc4ccccc4c(=O)[nH]3)CC2)C1 (stereo not drawn)	0.3 µM	–
O=C(CCc1nc2ccccc2c(=O)[nH]1)N1CCN(C(=O)C2CCCNC2)CC1 (stereo not drawn)	0.0319 µM	–
C=CCN1CCCC(C(=O)N2CCN(C(=O)CCc3nc4ccccc4c(=O)[nH]3)CC2)C1 (stereo not drawn)	0.22 µM	–
CC(=O)c1ccc(NC(=O)CCn2c(=O)[nH]c(=O)c3ccccc32)cc1	0.0876 µM	–
O=C(Cc1n[nH]c(=O)c2ccccc12)NCc1ccc(N2CCOCC2)nc1	0.0498 µM	–
O=C1NC(=O)c2ccccc2/C1=C\Nc1ccccc1N1CCCCC1	1.21 µM	–
O=C1NC(=O)c2ccccc2/C1=C\c1ccc(F)cc1	2.54 µM	–
O=C1CN(C(=O)CCc2nc3ccccc3c(=O)[nH]2)CCN1	0.19 µM	–

SMILES	IC50 [1]	further results
NC(=O)c1ccc(NC(=O)CCCc2nc3ccccc3c(=O)[nH]2)cc1	4.7 µM	–
O=C1CN(C(=O)CSc2nc3ccccc3c(=O)[nH]2)c2ccccc2N1	0.54 µM	–
NC(=O)c1ccc(NC(=O)CCn2c(=O)[nH]c(=O)c3ccccc32)cc1	0.13 µM	–
CC(=O)Nc1ccc(NC(=O)CCn2c(=O)[nH]c(=O)c3ccccc32)cc1	0.76 µM	–
NS(=O)(=O)Nc1ccc(NC(=O)CCn2c(=O)[nH]c(=O)c3ccccc32)cc1	0.41 µM	–
O=C(CCn1c(=O)[nH]c(=O)c2ccccc21)Nc1ccccc1F	1.52 µM	–
Cc1ccc(NC(=O)CCn2c(=O)[nH]c(=O)c3ccccc32)c(O)c1	0.35 µM	–
Cc1ccc(NS(=O)(=O)c2ccc(NC(=O)Cn3c(=O)[nH]c(=O)c4ccccc43)cc2C)c(C)c1	1.28 µM	–
O=C(c1n[nH]c(=O)c2ccccc12)N1CCN(/C=C/c2ccccc2)CC1	0.26 µM	–
CC(NC(=O)Cc1n[nH]c(=O)c2ccccc12)c1ccc2c(c1)CCCC2 (stereo not drawn)	1.86 µM	–
O=C(Cc1n[nH]c(=O)c2ccccc12)NCCc1ccc2c(c1)OCCO2	0.28 µM	–
O=C(Cc1n[nH]c(=O)c2ccccc12)NCc1ccc(S(=O)(=O)N2CCOCC2)cc1	0.6 µM	–
O=C(CN1CCN(C(=O)Cc2n[nH]c(=O)c3ccccc23)CC1)Nc1cccc(F)c1	1.1 µM	–
CCN(CC(=O)Cc1c(F)cccc1F)C(=O)Cc1n[nH]c(=O)c2ccccc12	0.6 µM	–
O=C(Cc1n[nH]c(=O)c2ccccc12)NCC(c1ccccc1Cl)N1CCCC1 (stereo not drawn)	1.96 µM	–
NC(=O)c1ccc(COc2ccccc2C(N)=O)cc1	0.82 µM	–
CC(NC(=O)COc1ccccc1C(N)=O)c1ccccc1 (stereo not drawn)	0.82 µM	–
NC(=O)c1ccccc1OCC(=O)N1CC(=O)Nc2cc(C(F)(F)F)ccc21	1.06 µM	–
CC(=O)c1ccc(N2CCN(C(=O)COc3ccccc3C(N)=O)CC2)c(F)c1	0.28 µM	–
CC(C)NS(=O)(=O)c1ccc(NC(=O)Cc2n[nH]c(=O)c3ccccc23)cc1	0.69 µM	–
Cn1nnc2c(C(N)=O)ncn2c1=O [TEMOZOLOMIDE]	–	IC50 [3]: 120 µM
